Experimental data taken from ChEMBL document CHEMBL4251567 (Eur J Med Chem, 2018).
Blank lines part the entries; values can stand above or below the compound they belong to.

How the values were obtained:
U-937 [1] = test: Cytotoxicity against human U937 cells assessed as cell viability at 200 uM after 44 hrs in presence of tubastatin by MTT assay relative to control; format: functional; details: U-937, 44 h, read-out: Activity
U-937 [2] = test: Cytotoxicity against human U937 cells assessed as cell viability at 2.5 x 10^-3 M after 44 hrs by MTT assay relative to control; format: functional; details: U-937, 44 h, read-out: Activity
U-937 [3] = test: Cytotoxicity against human U937 cells assessed as decrease in cell viability after 44 hrs by MTT assay; format: functional, cell-based; details: Homo sapiens, U-937, 44 h
U-937 [4] = test: Cytotoxicity against human U937 cells assessed as cell viability at 5 x 10^-4 M after 44 hrs by MTT assay relative to control; format: functional; details: U-937, 44 h, read-out: Activity
U-937 [5] = test: Cytotoxicity against human U937 cells assessed as cell viability at 1.25 x 10^-3 M after 44 hrs by MTT assay relative to control; format: functional; details: U-937, 44 h, read-out: Activity
U-937 [6] = test: Cytotoxicity against human U937 cells assessed as cell viability at 5 x 10^-3 M after 44 hrs by MTT assay relative to control; format: functional; details: U-937, 44 h, read-out: Activity
U-937 [7] = test: Cytotoxicity against human U937 cells assessed as cell viability at 200 uM after 44 hrs by MTT assay relative to control; format: functional; details: U-937, 44 h, read-out: Activity
[8] = biological target: Histone deacetylase 1 (Homo sapiens) (UniProt Q13547); test: Inhibition of HDAC1 in human HeLa-S3 cell lysates assessed as remaining activity at 5 x 10^-6 M preincubated for 15 mins followed by HDAC-Glo substrate addition measured after 30 to 40 mins by […] relative to control
Chain of Histone deacetylase 1 (Homo sapiens) (Q13547 whole entry): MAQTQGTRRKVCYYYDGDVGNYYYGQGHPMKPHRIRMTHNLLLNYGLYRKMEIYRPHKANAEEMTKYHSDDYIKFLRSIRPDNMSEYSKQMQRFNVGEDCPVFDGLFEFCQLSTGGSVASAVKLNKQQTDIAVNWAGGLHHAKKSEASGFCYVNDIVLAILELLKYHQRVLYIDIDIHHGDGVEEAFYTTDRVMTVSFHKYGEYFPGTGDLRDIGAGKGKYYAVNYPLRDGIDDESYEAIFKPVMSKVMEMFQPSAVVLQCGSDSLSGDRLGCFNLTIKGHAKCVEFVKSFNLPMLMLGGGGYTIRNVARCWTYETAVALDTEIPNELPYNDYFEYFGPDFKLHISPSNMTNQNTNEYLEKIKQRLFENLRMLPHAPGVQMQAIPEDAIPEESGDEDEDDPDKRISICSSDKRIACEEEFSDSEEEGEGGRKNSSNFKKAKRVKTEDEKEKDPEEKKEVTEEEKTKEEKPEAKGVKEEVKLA
Summary of the method: (§1)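 HDAC1 was captured from HeLa-S3 lysate (100 μg/mL) onto wells precoated with anti-HDAC1 antibody (10 μg/mL, carbonate buffer pH 9.4) and milk-blocked, 1 h at 4 °C, then washed. Inhibitor in DMSO was added in HDAC-Glo buffer for 15 min at room temperature. HDAC-Glo reagent was added and luminescence read after 30-40 min. Concentrations are final. No-antibody background subtracted; % of DMSO control.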

[9] = biological target: Histone deacetylase 1 (Homo sapiens) (UniProt Q13547); test: Inhibition of HDAC1 in human HeLa-S3 cell lysates assessed as remaining activity at 4 x 10^-5 M preincubated for 15 mins followed by HDAC-Glo substrate addition measured after 30 to 40 mins by […] relative to control; summary of the method: as §1
[10] = biological target: Histone deacetylase 3 (Homo sapiens) (UniProt O15379); test: Inhibition of HDAC3 in human HeLa-S3 cell lysates assessed as remaining activity at 8 x 10^-5 M preincubated for 15 mins followed by HDAC-Glo substrate addition measured after 30 to 40 mins by […] relative to control
Chain of Histone deacetylase 3 (Homo sapiens) (O15379 whole entry): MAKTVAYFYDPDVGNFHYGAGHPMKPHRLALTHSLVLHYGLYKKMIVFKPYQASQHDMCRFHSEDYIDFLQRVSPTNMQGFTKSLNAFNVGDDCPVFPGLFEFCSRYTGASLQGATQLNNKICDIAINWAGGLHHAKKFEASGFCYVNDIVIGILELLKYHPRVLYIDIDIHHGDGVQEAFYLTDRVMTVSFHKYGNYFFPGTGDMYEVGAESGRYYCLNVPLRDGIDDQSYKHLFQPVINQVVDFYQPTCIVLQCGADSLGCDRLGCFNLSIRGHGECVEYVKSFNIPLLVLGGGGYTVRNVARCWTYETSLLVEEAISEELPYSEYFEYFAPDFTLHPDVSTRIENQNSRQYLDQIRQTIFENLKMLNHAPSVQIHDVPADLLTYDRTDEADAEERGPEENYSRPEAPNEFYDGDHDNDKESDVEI
Summary of the method: (§2)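 Antibody-capture (ELISA-type) assay: HDAC antibody coated in carbonate/bicarbonate buffer pH 9.4, wells blocked with 5% milk in TBST. HeLa-S3 lysate added at 1 mg/mL for HDAC3, 1 h at 4 °C, then washed. Inhibitor in DMSO preincubated 15 min at RT in HDAC-Glo buffer. HDAC-Glo reagent added, luminescence read after 30-40 min. Concentrations are final. Background = no-antibody well; activity given as % of DMSO control.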

[11] = biological target: Histone deacetylase 1 (Homo sapiens) (UniProt Q13547); test: Inhibition of HDAC1 in human HeLa-S3 cell lysates assessed as remaining activity at 8 x 10^-5 M preincubated for 15 mins followed by HDAC-Glo substrate addition measured after 30 to 40 mins by […] relative to control
[12] = biological target: Histone deacetylase 3 (Homo sapiens) (UniProt O15379); test: Inhibition of HDAC3 in human HeLa-S3 cell lysates assessed as remaining activity at 2 x 10^-5 M preincubated for 15 mins followed by HDAC-Glo substrate addition measured after 30 to 40 mins by […] relative to control; summary of the method: as §2
[13] = biological target: Histone deacetylase 3 (Homo sapiens) (UniProt O15379); test: Inhibition of HDAC3 in human HeLa-S3 cell lysates assessed as remaining activity at 4 x 10^-5 M preincubated for 15 mins followed by HDAC-Glo substrate addition measured after 30 to 40 mins by […] relative to control; summary of the method: as §2
[14] = biological target: Histone deacetylase 3 (Homo sapiens) (UniProt O15379); test: Inhibition of HDAC3 in human HeLa-S3 cell lysates assessed as remaining activity at 5 x 10^-6 M preincubated for 15 mins followed by HDAC-Glo substrate addition measured after 30 to 40 mins by […] relative to control; summary of the method: as §2
[15] = biological target: Histone deacetylase 1 (Homo sapiens) (UniProt Q13547); test: Inhibition of HDAC1 in human HeLa-S3 cell lysates assessed as remaining activity at 1 x 10^-5 M preincubated for 15 mins followed by HDAC-Glo substrate addition measured after 30 to 40 mins by fluorimetric method relative to control; summary of the method: as §1
[16] = biological target: Histone deacetylase 2 (Homo sapiens) (UniProt Q92769); test: Inhibition of HDAC2 in human HeLa-S3 cell lysates assessed as remaining activity at 5 x 10^-6 M preincubated for 15 mins followed by HDAC-Glo substrate addition measured after 30 to 40 mins by […] relative to control
Chain of Histone deacetylase 2 (Homo sapiens) (Q92769 whole entry, canonical isoform): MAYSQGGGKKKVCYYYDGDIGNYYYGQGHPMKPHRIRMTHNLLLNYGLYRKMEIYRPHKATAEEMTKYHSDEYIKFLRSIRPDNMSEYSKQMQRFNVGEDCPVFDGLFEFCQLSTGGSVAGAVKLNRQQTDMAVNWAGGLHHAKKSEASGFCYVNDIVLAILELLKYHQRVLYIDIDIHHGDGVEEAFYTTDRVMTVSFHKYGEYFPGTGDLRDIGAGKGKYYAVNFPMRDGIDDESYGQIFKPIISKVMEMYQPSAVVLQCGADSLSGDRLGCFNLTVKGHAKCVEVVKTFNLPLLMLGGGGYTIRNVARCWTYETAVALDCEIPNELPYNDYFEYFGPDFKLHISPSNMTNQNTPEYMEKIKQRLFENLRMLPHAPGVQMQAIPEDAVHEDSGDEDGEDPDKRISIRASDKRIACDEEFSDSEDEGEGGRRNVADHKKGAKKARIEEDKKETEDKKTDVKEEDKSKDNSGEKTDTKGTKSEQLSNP
Summary of the method: (§3)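 Same antibody-capture format as the other class I isoforms. HeLa-S3 lysate added at 100 μg/mL for HDAC1 and HDAC2, 1 h at 4 °C, then washed. Inhibitor in DMSO preincubated 15 min at RT; HDAC-Glo reagent added and luminescence read after 30-40 min. Concentrations are final. Signal corrected against a well without antibody; activity expressed as % of DMSO control.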

[17] = biological target: T1, Protein deacetylase HDAC6 (Homo sapiens) (UniProt Q9UBN7); test: Inhibition of HDAC6 in human HeLa-S3 cell lysates assessed as remaining activity at 1.25 x 10^-8 M preincubated for 15 mins followed by HDAC-Glo substrate addition measured after 30 to 40 mins by […] relative to control
T1 sequence (whole entry): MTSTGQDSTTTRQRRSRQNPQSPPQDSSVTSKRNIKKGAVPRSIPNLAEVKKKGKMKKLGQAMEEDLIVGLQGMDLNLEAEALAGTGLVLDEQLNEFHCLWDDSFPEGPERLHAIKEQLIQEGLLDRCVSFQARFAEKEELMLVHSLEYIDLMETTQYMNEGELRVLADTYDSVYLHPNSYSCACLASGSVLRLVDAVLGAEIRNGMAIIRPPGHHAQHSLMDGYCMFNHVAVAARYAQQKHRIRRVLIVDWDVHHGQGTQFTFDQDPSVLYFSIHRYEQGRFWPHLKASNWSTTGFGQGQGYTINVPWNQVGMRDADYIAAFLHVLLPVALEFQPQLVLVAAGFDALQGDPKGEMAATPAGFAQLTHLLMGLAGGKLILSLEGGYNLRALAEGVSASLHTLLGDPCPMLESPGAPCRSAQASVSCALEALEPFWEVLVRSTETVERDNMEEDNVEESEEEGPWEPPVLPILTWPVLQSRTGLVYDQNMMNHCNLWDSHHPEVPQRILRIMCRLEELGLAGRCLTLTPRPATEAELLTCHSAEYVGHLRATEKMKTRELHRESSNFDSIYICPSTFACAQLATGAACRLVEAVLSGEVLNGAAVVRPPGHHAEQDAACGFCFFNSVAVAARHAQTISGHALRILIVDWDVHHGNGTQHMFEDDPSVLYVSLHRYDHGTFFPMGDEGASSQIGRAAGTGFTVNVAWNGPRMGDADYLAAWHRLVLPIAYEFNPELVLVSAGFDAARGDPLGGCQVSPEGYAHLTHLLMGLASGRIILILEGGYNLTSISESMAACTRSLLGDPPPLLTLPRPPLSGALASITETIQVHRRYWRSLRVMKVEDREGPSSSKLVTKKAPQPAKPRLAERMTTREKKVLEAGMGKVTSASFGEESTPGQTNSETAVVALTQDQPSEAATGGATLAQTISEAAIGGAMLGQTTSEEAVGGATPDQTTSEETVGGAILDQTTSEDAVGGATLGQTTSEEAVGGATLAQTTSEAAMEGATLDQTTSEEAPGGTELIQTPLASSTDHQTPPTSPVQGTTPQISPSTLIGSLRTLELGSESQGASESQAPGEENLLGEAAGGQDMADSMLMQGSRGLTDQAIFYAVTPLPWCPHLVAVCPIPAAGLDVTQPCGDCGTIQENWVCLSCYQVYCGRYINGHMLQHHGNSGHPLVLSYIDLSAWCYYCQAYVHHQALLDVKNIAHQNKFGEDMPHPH
Summary of the method: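 HDAC6 captured on an anti-HDAC6 antibody-coated plate (2 μg/mL, pH 9.4 carbonate buffer, milk-blocked). HeLa-S3 lysate loaded at 1 mg/mL, 1 h at 4 °C, then washed. 15 min RT preincubation with inhibitor in DMSO; HDAC-Glo reagent added, luminescence read at 30-40 min. Concentrations are final. Background = no-antibody well; values are % activity versus DMSO control.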

[18] = biological target: Histone deacetylase 3 (Homo sapiens) (UniProt O15379); test: Inhibition of HDAC3 in human HeLa-S3 cell lysates assessed as remaining activity at 1 x 10^-5 M preincubated for 15 mins followed by HDAC-Glo substrate addition measured after 30 to 40 mins by […] relative to control; summary of the method: as §2
[19] = biological target: Histone deacetylase 1 (Homo sapiens) (UniProt Q13547); test: Inhibition of HDAC1 in human HeLa-S3 cell lysates assessed as remaining activity at 2 x 10^-5 M preincubated for 15 mins followed by HDAC-Glo substrate addition measured after 30 to 40 mins by […] relative to control; summary of the method: as §1
[20] = biological target: Histone deacetylase 2 (Homo sapiens) (UniProt Q92769); test: Inhibition of HDAC2 in human HeLa-S3 cell lysates assessed as remaining activity at 2 x 10^-5 M preincubated for 15 mins followed by HDAC-Glo substrate addition measured after 30 to 40 mins by fluorimetric method relative to control; summary of the method: as §3
[21] = biological target: Histone deacetylase 2 (Homo sapiens) (UniProt Q92769); test: Inhibition of HDAC2 in human HeLa-S3 cell lysates assessed as remaining activity at 4 x 10^-5 M preincubated for 15 mins followed by HDAC-Glo substrate addition measured after 30 to 40 mins by […] relative to control; summary of the method: as §3
[22] = biological target: Histone deacetylase 2 (Homo sapiens) (UniProt Q92769); test: Inhibition of HDAC2 in human HeLa-S3 cell lysates assessed as remaining activity at 8 x 10^-5 M preincubated for 15 mins followed by HDAC-Glo substrate addition measured after 30 to 40 mins by […] relative to control; summary of the method: as §3
U-937 [23] = test: Cytotoxicity against human U937 cells assessed as cell viability at 3 x 10^-3 M after 44 hrs by MTT assay relative to control; format: functional; details: U-937, 44 h, read-out: Activity
U-937 [24] = test: Cytotoxicity against human U937 cells assessed as cell viability at 1 x 10^-3 M after 44 hrs by MTT assay relative to control; format: functional; details: U-937, 44 h, read-out: Activity
U-937 [25] = test: Cytotoxicity against human U937 cells assessed as cell viability at 80 uM after 44 hrs by MTT assay relative to control; format: functional; details: U-937, 44 h, read-out: Activity
U-937 [26] = test: Cytotoxicity against human U937 cells assessed as cell viability at 2.5 x 10^-4 M after 44 hrs by MTT assay relative to control; format: functional; details: U-937, 44 h, read-out: Activity
U-937 [27] = test: Cytotoxicity against human U937 cells assessed as cell viability at 80 uM after 44 hrs in presence of PCI-34051 by MTT assay relative to control; format: functional; details: U-937, 44 h, read-out: Activity
U-937 [28] = test: Cytotoxicity against human U937 cells assessed as cell viability at 4 x 10^-3 M after 44 hrs by MTT assay relative to control; format: functional; details: U-937, 44 h, read-out: Activity

SMILES: COc1ccc(Cn2ccc3ccc(C(=O)NO)cc32)cc1
viability at 200 µM (U-937 [1]): 13%
viability at 2500 µM (U-937 [2]): 50%
EC50 (U-937 [3]): 210 µM
viability at 500 µM (U-937 [4]): 85%
viability at 1250 µM (U-937 [5]): 71%
viability at 5000 µM (U-937 [6]): 9%
viability at 200 µM (U-937 [7]): 62%

Activity [8]: 88%
Activity [9]: 38%
Activity [10]: 25%
Activity [11]: 24%
Activity [12]: 54%
Activity [13]: 39%
Activity [14]: 89%
Activity [15]: 72%
Activity [16]: 96%
Activity [17]: 67%
Activity [18]: 77%
Activity [19]: 53%
Activity [20]: 71%
Activity [21]: 43%
Activity [22]: 29%
SMILES: O=C(CC[C@@H](CCCC(=O)Nc1ccccc1)Cc1ccccc1)NO

SMILES: CN1CCc2c(c3ccccc3n2Cc2ccc(C(=O)NO)cc2)C1 [TUBASTATIN A]
viability at 3000 µM (U-937 [23]): 19%
viability at 1000 µM (U-937 [24]): 38%
EC50 (U-937 [3]): 83 µM
viability at 80 µM (U-937 [25]): 44%
viability at 250 µM (U-937 [26]): 82%
viability at 500 µM (U-937 [4]): 68%
viability at 80 µM (U-937 [27]): 13%
viability at 4000 µM (U-937 [28]): 17%
